Test results reported in ChEMBL document CHEMBL1143412, “RSV604, a novel inhibitor of respiratory syncytial virus replication” (Antimicrob Agents Chemother, 2007).
pEC50: −log10 of the molar value.

Experiments:
[1] = system: Respiratory syncytial virus; test: Antiviral activity against RSV RSS infected human Hep2 cells assessed as inhibition of virus-induced cell death after 6 days by XTT assay; type: functional, organism-based; details: HEp-2, 144 h
Summary of the method: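 HEp-2 cells seeded at 4 × 10³ per well in DMEM with 10% FBS, infected next day with RSV RSS dosed to give about 80% cytopathic effect by day 6. Serial compound dilutions (top 10 μM, 0.5% DMSO) present throughout. Viability read by XTT reduction after 6 days. EC50 taken as 50% reduction in virus-induced cell death.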

[2] = system: Respiratory syncytial virus; test: Antiviral activity against RSV RSS infected human Hep2 cells assessed as reduction of viral antigen synthesis after 3 days by ELISA; type: functional, organism-based; details: HEp-2, 72 h
Summary of the method: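 HEp-2 cells seeded at 5 × 10³ per well in DMEM/10% FBS for 24 h, infected with RSV RSS at MOI about 0.02, serial compound dilutions for 3 days. Cells fixed and permeabilised in methanol-acetone, blocked in milk-Tween. Probed with mouse anti-RSV monoclonal then HRP anti-mouse. Developed with o-phenylenediamine/H2O2, absorbance […].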

[3] = system: Respiratory syncytial virus; test: Antiviral activity against RSV RSS infected human Hep2 cells after 5 days by plaque reduction assay; type: functional, organism-based; details: HEp-2, 120 h
Summary of the method: (§1)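 HEp-2 monolayers in six-well plates infected with 0.2 ml of 500 PFU/ml virus. After 2 h, overlaid with DMEM, 2% FBS, 0.6% agarose plus compound dilution series. Incubated 5 days, formaldehyde-fixed, plaques stained with methylene blue or immunostained and counted. Activity expressed as percent of plaques in untreated infected wells.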

[4] = system: Respiratory syncytial virus; test: Antiviral activity against RSV Long infected human Hep2 cells after 5 days by plaque reduction assay; type: functional, organism-based; details: HEp-2, 120 h; summary of the method: as §1
[5] = system: Respiratory syncytial virus; test: Antiviral activity against RSV A2 infected human Hep2 cells after 5 days by plaque reduction assay; type: functional, organism-based; details: A2, HEp-2, 120 h; summary of the method: as §1
[6] = Cytotoxicity against RSV RSS infected human Hep2 cells after 6 days by XTT assay; type: cell-based, HEp-2
[7] = Therapeutic index, CC50 for human Hep2 cells to EC50 for RSV RSS; type: cell-based, HEp-2; details: read-out: Ratio CC50/EC50
Summary of the method: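 Ratio of CC50 from uninfected HEp-2 XTT control plates to EC50 from RSV RSS-infected XTT plates, both read after 6 days.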

[8] = system: Respiratory syncytial virus; test: Antiviral activity against RSV B infected human Hep2 cells after 5 days by plaque reduction assay; type: functional, organism-based; details: HEp-2, 120 h; summary of the method: as §1
[9] = system: Respiratory syncytial virus; test: Antiviral activity against DMSO-passaged wild type RSV RSS infected human Hep2 cells by plaque reduction assay; type: functional, organism-based; details: HEp-2; summary of the method: as §1
[10] = system: Respiratory syncytial virus; test: Antiviral activity against plaque picked RSV604-resistant RSV RSS from passage 2 in human Hep2 cells by plaque reduction assay; type: functional, organism-based; details: HEp-2; summary of the method: as §1
[11] = system: Respiratory syncytial virus; test: Drug resistance, ratio of EC50 for plaque picked RSV604-resistant RSV RSS from passage 2 to EC50 for DMSO-passaged wild type RSV RSS; type: functional
[12] = system: Respiratory syncytial virus; test: Drug resistance, ratio of EC50 for plaque picked A-33903-resistant RSV RSS from passage 2 to EC50 for DMSO-passaged wild type RSV RSS; type: functional
[13] = system: Respiratory syncytial virus; test: Antiviral activity against plaque picked A-33903-resistant RSV RSS from passage 2 in human Hep2 cells by plaque reduction assay; type: functional, organism-based; details: HEp-2; summary of the method: as §1

Row | Structure (SMILES) | pEC50 [1] | pEC50 [2] | pEC50 [3] | pEC50 [4] | pEC50 [5] | CC50 at 144 h [6] [µM] | selectivity ratio [7] | pEC50 [8] | pEC50 [9] | pEC50 [10] | fold change (FC) [11] | fold change (FC) [12] | pEC50 [13]
1 | COc1ccccc1C(=O)NC1N=C(c2ccccc2)c2ccccc2NC1=O (stereo unspecified) | 5.52 | 5.96 | 5.85 | 5.92 | 5.92 | > 50 | > 16 |  |  |  |  |  | 
2 | NC(=O)c1ncn([C@@H]2O[C@H](CO)[C@@H](O)[C@H]2O)n1 [RIBAVIRIN] | 4.94 | 4.60 | 4.88 | 4.77 | 4.72 |  |  | 4.54 | 4.68 | 4.75 | 0.85 |  | 
3 | COc1cc([N+](=O)[O-])ccc1C(=O)N[C@H]1N=C(c2ccccc2)c2ccccc2NC1=O | 6.05 | 6.30 | 6.10 | 6.24 |  | > 50 | > 55 | 6.64 | 6.40 |  |  | 3.3 | 5.89
